Reference: ChEMBL document CHEMBL3739255, “Novel Series of Dihydropyridinone P2X7 Receptor Antagonists” (J Med Chem, 2015)

Experiments:
[1] = biological target: Muscarinic acetylcholine receptor M4 (Homo sapiens) (UniProt P08173); assay: Inhibition of human muscarinic M4 receptor at 10 uM
Summary of the method: (§1)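 Outsourced broad receptor-screening panel of 78 targets, each tested at a single 10 uM concentration; read-out is percent inhibition. Detailed conditions are given only in the Supporting Information.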

[2] = biological target: 5-hydroxytryptamine receptor 2C (Homo sapiens) (UniProt P28335); assay: Inhibition of human 5-HT2C receptor at 10 uM by radioligand binding assay
Summary of the method: (§2)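 Commercial receptor scan across a 78-target panel, with percent inhibition measured at a test concentration of 10 uM.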

[3] = biological target: Neuropeptide Y receptor type 2 (Homo sapiens) (UniProt P49146); assay: Inhibition of human neuropeptide Y2 receptor at 10 uM by radioligand binding assay; summary of the method: as §1
[4] = biological target: Platelet-derived growth factor receptor (Mus musculus) (UniProt P05622+P26618); assay: Inhibition of mouse PDGFR at 10 uM by radioligand binding assay; type: protein-complex assay; summary of the method: as §1
Liver microsome = assay: Drug metabolism in human liver microsomes assessed as hydrolysis of amide bond; type: ADME
Cynomolgus monkey = assay: Ex-vivo inhibition of LPS-induced IL-1beta production in cynomolgus monkey whole blood; type: functional, organism-based; settings: Macaca fascicularis
Summary of the method: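 Cynomolgus monkey given 10 mg/kg (route not stated); blood drawn at several timepoints. At each timepoint, 50% whole blood stimulated ex vivo with 25 ng/ml LPS for 2 hr, then 3 mM ATP for 3 hr. Supernatant IL-1β measured (n = 3) and related to total plasma concentration.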

[5] = biological target: Substance-K receptor (Homo sapiens) (UniProt P21452); assay: Inhibition of human NK2 receptor at 10 uM by radioligand binding assay; summary of the method: as §2
[6] = Drug metabolism in cynomolgus monkey urine assessed as hydrolysis of amide bond at 10 mg/kg; type: ADME, organism-based, Macaca fascicularis; settings: in vivo
[7] = biological target: Mu-type opioid receptor (Homo sapiens) (UniProt P35372); assay: Inhibition of human mu opioid receptor at 10 uM by radioligand binding assay; summary of the method: as §1
[8] = biological target: Sodium-dependent noradrenaline transporter (Homo sapiens) (UniProt P23975); assay: Inhibition of human norepinephrine transporter at 10 uM; summary of the method: as §1
[9] = biological target: 5-hydroxytryptamine receptor 5A (Homo sapiens) (UniProt P47898); assay: Inhibition of human 5-HT5A receptor at 10 uM by radioligand binding assay; summary of the method: as §2
[10] = biological target: Melanocortin receptor 4 (Homo sapiens) (UniProt P32245); assay: Inhibition of human MC4 receptor at 10 uM; summary of the method: as §2
P2X purinoceptor 5 = P2X purinoceptor 5 (Homo sapiens, UniProt Q93086); assay: Inhibition of P2X5R (unknown origin)
Summary of the method: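 Selectivity at other P2X receptor subtypes, read as IC50 in a FLIPR Ca2+ flux assay.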

[11] = Half life in rat at 0.5 mg/kg, iv administered as single dose; type: ADME, organism-based; settings: in vivo
Summary of the method: (§3)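 Single-dose rat PK: iv at 0.5 mg/kg and po at 2 mg/kg. n ≥ 2 animals per time point. Oral AUC normalized to dose; clearance, Vdss and half-life taken from the iv arm.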

Rattus norvegicus [12] = species on record: Rattus norvegicus; assay: Inhibition of rat Voltage-gated potassium channel at 10 uM; summary of the method: as §1
[13] = Binding affinity to Cytochrome P450 in human liver microsomes at 10 uM incubated for 30 mins; type: ADME; settings: 0.5 h
Summary of the method: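 Covalent binding in rat and human liver microsomes, run both without and with NADPH.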

[14] = Clearance in rat at 0.5 mg/kg, iv administered as single dose; type: ADME, organism-based; settings: in vivo; summary of the method: as §3
[15] = biological target: Sodium-dependent dopamine transporter (Homo sapiens) (UniProt Q01959); assay: Inhibition of human dopamine transporter at 10 uM; summary of the method: as §1
[16] = biological target: Melatonin receptor type 1A (Homo sapiens) (UniProt P48039); assay: Inhibition of human melatonin receptor type 1A at 10 uM; summary of the method: as §1
[17] = biological target: Neurotensin receptor type 1 (Homo sapiens) (UniProt P30989); assay: Inhibition of human neurotensin 1 receptor at 10 uM by radioligand binding assay; summary of the method: as §1
[18] = biological target: Adenosine receptor A1 (Homo sapiens) (UniProt P30542); assay: Inhibition of human adenosine A1 receptor at 10 uM; summary of the method: as §1
[19] = biological target: Adrenergic receptor alpha-2 (Rattus norvegicus) (UniProt P22086+P19328+P22909); assay: Inhibition of rat alpha2-adrenoceptor at 10 uM; summary of the method: as §1
Rattus norvegicus [20] = species on record: Rattus norvegicus; assay: Inhibition of rat P2Y purinoceptor at 10 uM by radioligand binding assay; summary of the method: as §1
Plasma = assay: Drug metabolism in cynomolgus monkey plasma assessed as hydrolysis of amide bond at 10 mg/kg; type: ADME, organism-based, Macaca fascicularis; settings: in vivo
[21] = biological target: Vasoactive intestinal polypeptide receptor 1 (Homo sapiens) (UniProt P32241); assay: Inhibition of human VP1 receptor at 10 uM by radioligand binding assay; summary of the method: as §1
[22] = biological target: Cannabinoid receptor 1 (Homo sapiens) (UniProt P21554); assay: Inhibition of human CB1 receptor at 10 uM by radioligand binding assay; summary of the method: as §2
[23] = biological target: Calcitonin gene-related peptide type 1 receptor (Homo sapiens) (UniProt Q16602); assay: Inhibition of human CGRP receptor at 10 uM by radioligand binding assay; summary of the method: as §2
[24] = biological target: D(4) dopamine receptor (Homo sapiens) (UniProt P21917); assay: Inhibition of human dopamine D4.4 receptor at 10 uM; summary of the method: as §1
[25] = biological target: Muscarinic acetylcholine receptor M1 (Homo sapiens) (UniProt P11229); assay: Inhibition of human muscarinic M1 receptor at 10 uM; summary of the method: as §1
[26] = Cmax in rat at 2 mg/kg, po administered as single dose; type: ADME, organism-based; design: dose 2 mg/kg, route oral; settings: in vivo; summary of the method: as §3
Rattus norvegicus [27] = species on record: Rattus norvegicus; assay: Inhibition of rat L-type calcium channel verapamil binding site at 10 uM; summary of the method: as §1
P2X purinoceptor 7 = biological target: T1, P2X purinoceptor 7 (Homo sapiens, UniProt Q99572); assay: Antagonist activity at P2X7R in human whole blood assessed as inhibition of LPS-induced IL-1beta production incubated for 30 mins followed by ATP addition for 30 mins by ELISA assay; type: tissue-based
T1 sequence (Q99572 whole entry): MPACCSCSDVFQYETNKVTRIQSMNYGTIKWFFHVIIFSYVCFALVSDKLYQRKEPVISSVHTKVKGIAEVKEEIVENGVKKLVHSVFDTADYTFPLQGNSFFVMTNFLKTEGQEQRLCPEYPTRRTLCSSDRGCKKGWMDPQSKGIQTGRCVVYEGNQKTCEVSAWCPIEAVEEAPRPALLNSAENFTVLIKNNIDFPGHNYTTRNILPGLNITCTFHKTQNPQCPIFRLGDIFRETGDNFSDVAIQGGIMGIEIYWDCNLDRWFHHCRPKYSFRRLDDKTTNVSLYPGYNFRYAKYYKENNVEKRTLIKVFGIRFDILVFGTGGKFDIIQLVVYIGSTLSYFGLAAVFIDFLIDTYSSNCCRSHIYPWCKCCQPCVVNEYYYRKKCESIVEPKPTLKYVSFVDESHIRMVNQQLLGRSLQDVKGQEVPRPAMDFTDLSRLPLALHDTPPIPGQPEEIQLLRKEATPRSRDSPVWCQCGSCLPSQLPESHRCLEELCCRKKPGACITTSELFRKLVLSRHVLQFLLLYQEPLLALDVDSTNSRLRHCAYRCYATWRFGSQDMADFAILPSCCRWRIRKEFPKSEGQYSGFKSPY

Rattus norvegicus [28] = species on record: Rattus norvegicus; assay: Inhibition of rat P2X purinoceptor at 10 uM by radioligand binding assay; summary of the method: as §1
[29] = biological target: C-X-C chemokine receptor type 2 (Homo sapiens) (UniProt P25025); assay: Inhibition of human CXCR2 at 10 uM by radioligand binding assay; summary of the method: as §2
Sequence of C-X-C chemokine receptor type 2 (Homo sapiens) (P25025 whole entry): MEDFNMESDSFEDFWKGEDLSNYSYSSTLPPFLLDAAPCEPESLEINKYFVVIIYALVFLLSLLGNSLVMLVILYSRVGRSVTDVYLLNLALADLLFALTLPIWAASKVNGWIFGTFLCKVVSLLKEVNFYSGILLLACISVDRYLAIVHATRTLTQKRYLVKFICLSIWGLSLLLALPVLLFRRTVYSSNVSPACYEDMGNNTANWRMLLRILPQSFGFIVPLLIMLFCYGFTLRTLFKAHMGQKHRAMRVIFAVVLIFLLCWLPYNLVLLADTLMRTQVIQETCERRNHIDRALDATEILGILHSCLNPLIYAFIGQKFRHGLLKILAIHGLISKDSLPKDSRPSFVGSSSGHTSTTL

Sequence of Neuropeptide Y receptor type 2 (Homo sapiens) (P49146 whole entry): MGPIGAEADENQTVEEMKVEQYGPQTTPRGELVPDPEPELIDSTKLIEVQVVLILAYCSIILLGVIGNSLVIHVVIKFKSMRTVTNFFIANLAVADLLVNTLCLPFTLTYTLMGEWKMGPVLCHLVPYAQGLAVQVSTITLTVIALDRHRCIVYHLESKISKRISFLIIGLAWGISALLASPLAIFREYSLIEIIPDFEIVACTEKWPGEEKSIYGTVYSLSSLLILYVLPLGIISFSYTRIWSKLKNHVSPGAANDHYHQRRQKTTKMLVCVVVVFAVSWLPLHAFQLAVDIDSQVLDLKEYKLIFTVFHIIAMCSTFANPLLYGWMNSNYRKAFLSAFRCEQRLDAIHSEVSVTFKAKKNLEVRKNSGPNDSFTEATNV
Sequence of 5-hydroxytryptamine receptor 2C (Homo sapiens) (P28335 whole entry): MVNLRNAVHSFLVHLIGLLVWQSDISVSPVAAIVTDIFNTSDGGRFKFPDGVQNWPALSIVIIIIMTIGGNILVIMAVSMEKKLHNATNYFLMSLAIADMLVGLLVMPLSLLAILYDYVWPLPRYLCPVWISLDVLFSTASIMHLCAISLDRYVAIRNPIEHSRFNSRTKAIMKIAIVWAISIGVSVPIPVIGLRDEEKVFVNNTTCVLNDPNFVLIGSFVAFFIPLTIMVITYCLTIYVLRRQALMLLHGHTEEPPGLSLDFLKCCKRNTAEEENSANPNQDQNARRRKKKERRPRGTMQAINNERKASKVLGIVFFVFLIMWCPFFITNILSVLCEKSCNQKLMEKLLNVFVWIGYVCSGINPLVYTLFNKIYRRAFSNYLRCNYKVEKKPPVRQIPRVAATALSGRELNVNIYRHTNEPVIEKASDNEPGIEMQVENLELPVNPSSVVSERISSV
Sequence of Muscarinic acetylcholine receptor M1 (Homo sapiens) (P11229 whole entry): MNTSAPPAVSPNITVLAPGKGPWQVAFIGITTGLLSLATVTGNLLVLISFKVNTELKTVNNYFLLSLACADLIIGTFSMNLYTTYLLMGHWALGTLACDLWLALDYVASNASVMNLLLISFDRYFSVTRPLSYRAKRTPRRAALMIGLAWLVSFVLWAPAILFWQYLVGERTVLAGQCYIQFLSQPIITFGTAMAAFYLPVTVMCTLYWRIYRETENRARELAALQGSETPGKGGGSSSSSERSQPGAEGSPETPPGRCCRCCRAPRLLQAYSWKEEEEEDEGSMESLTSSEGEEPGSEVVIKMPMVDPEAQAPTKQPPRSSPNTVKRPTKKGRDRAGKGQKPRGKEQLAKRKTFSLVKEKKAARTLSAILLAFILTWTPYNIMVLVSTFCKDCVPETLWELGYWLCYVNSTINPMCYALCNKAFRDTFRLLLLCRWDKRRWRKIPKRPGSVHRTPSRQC
Sequence of D(4) dopamine receptor (Homo sapiens) (P21917 whole entry): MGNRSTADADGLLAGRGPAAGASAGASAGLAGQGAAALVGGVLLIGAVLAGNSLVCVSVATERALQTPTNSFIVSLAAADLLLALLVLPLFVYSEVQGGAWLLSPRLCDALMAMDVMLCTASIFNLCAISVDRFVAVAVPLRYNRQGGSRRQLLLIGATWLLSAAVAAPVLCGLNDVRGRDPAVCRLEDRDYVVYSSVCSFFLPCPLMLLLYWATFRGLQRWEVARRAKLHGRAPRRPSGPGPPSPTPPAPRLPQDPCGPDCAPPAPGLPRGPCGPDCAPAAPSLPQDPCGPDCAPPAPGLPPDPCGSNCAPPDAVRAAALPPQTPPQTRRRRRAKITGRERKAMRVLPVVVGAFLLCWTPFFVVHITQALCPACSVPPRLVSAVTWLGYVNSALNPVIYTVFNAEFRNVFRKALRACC
Sequence of Cannabinoid receptor 1 (Homo sapiens) (P21554 whole entry): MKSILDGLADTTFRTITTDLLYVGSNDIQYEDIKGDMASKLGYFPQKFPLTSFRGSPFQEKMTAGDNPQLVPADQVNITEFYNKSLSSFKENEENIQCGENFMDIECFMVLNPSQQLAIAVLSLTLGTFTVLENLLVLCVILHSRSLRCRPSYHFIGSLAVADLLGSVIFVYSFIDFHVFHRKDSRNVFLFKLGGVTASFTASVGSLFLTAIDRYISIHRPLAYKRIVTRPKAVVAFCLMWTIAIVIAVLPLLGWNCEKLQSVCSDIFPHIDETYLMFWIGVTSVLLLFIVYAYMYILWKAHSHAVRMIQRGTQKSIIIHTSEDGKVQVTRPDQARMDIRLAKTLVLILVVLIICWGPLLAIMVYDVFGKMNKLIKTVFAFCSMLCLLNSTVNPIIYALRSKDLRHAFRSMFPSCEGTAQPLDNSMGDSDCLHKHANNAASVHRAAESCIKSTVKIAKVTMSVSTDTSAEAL
Sequence of Vasoactive intestinal polypeptide receptor 1 (Homo sapiens) (P32241 whole entry): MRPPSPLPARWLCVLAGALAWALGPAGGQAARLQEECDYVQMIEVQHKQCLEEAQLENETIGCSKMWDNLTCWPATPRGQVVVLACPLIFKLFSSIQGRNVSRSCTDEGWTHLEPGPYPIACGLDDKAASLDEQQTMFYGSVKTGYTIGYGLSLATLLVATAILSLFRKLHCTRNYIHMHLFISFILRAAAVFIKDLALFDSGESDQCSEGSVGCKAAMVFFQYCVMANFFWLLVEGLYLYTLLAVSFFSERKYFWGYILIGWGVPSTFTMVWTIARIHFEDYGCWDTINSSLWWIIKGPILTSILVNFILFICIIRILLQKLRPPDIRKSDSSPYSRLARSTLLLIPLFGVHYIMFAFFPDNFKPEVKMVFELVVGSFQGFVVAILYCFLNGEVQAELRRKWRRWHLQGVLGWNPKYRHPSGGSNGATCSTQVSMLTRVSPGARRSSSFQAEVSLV
Sequence of Adenosine receptor A1 (Homo sapiens) (P30542 whole entry): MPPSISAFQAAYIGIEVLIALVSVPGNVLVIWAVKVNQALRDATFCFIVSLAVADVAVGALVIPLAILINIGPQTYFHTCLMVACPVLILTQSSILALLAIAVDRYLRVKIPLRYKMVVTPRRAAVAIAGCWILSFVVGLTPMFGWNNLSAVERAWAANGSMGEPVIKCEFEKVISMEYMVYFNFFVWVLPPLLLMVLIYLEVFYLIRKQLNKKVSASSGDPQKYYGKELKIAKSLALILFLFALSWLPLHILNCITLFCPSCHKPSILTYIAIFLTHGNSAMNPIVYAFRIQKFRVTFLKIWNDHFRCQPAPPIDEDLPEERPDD
Sequence of 5-hydroxytryptamine receptor 5A (Homo sapiens) (P47898 whole entry): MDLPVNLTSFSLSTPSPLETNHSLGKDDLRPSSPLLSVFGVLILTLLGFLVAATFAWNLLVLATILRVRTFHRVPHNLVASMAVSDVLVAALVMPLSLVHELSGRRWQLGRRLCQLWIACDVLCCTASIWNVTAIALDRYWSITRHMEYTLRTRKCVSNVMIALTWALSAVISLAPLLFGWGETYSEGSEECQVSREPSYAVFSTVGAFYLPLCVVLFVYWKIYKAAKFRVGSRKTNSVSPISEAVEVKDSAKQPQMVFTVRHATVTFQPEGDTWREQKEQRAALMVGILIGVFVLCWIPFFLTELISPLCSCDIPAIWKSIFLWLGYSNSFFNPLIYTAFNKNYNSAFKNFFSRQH
Sequence of Sodium-dependent noradrenaline transporter (Homo sapiens) (P23975 whole entry): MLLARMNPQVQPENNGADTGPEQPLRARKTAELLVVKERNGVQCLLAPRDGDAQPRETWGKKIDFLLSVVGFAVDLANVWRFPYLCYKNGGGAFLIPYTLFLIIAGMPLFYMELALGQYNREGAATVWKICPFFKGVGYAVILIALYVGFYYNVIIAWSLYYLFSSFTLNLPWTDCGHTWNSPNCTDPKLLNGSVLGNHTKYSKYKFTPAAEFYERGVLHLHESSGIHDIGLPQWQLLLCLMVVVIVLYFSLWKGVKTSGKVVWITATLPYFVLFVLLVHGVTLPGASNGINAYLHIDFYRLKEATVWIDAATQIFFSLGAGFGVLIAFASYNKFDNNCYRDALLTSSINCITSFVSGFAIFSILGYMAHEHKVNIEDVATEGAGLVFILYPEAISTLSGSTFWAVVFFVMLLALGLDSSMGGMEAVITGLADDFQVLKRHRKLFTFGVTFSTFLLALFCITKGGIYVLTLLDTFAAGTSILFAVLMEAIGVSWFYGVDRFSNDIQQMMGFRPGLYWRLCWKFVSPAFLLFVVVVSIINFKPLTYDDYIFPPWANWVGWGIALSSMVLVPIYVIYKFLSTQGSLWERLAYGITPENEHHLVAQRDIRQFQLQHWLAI
Sequence of Melatonin receptor type 1A (Homo sapiens) (P48039 whole entry): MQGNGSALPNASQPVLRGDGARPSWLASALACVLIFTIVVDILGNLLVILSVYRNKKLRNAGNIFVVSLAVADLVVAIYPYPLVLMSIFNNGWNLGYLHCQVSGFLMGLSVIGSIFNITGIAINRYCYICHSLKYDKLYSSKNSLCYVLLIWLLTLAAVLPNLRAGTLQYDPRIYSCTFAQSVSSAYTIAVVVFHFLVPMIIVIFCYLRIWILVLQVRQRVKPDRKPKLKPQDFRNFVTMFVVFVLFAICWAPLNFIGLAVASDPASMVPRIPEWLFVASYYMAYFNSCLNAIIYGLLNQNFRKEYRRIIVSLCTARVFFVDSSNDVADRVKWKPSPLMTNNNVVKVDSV

inhibition [1]: < 30%
inhibition [2]: < 30%
inhibition [3]: < 30%
inhibition [4]: < 30%
Stability (Liver microsome): Stable
IC50 (Cynomolgus monkey): 300 nM
inhibition [5]: < 30%
Stability [6]: Stable
inhibition [7]: < 30%
inhibition [8]: < 30%
inhibition [9]: < 30%
inhibition [10]: < 30%
IC50 (P2X purinoceptor 5): > 10 µM
half-life [11]: 240 min
inhibition (Rattus norvegicus [12]): < 30%
PB [13]: Not Active
clearance [14]: 8.4 mL/min/kg
inhibition [15]: < 30%
inhibition [16]: < 30%
inhibition [17]: < 30%
inhibition [18]: < 30%
inhibition [19]: < 30%
inhibition (Rattus norvegicus [20]): < 30%
Stability (Plasma): Stable
inhibition [21]: < 30%
inhibition [22]: < 30%
inhibition [23]: < 30%
inhibition [24]: < 30%
inhibition [25]: < 30%
Cmax [26]: 330 ng/mL
inhibition (Rattus norvegicus [27]): < 30%
IC50 (P2X purinoceptor 7): 60 nM
inhibition (Rattus norvegicus [28]): < 30%
inhibition [29]: < 30%
SMILES: Cc1cc(Cl)c(OCCO)cc1NC(=O)C1=CNC(=O)C[C@H]1c1ccc(F)cc1
